The source made the active and inactive calls. No cut-off for these calls is given here.

In assay [1] the target is Cystic fibrosis transmembrane conductance regulator (Homo sapiens) (UniProt P13569). The assay is described as follows: Inhibition of CFTR transcription assessed as decrease of CFTR protein level at 50 uM by immunoblot method.
A short description of assay [2]: In vivo inhibition of HDAC. It counts as organism-based.
The target of assay [3] is T1, Histone deacetylase 7 (Homo sapiens) (UniProt Q8WUI4).
T1 sequence (whole entry): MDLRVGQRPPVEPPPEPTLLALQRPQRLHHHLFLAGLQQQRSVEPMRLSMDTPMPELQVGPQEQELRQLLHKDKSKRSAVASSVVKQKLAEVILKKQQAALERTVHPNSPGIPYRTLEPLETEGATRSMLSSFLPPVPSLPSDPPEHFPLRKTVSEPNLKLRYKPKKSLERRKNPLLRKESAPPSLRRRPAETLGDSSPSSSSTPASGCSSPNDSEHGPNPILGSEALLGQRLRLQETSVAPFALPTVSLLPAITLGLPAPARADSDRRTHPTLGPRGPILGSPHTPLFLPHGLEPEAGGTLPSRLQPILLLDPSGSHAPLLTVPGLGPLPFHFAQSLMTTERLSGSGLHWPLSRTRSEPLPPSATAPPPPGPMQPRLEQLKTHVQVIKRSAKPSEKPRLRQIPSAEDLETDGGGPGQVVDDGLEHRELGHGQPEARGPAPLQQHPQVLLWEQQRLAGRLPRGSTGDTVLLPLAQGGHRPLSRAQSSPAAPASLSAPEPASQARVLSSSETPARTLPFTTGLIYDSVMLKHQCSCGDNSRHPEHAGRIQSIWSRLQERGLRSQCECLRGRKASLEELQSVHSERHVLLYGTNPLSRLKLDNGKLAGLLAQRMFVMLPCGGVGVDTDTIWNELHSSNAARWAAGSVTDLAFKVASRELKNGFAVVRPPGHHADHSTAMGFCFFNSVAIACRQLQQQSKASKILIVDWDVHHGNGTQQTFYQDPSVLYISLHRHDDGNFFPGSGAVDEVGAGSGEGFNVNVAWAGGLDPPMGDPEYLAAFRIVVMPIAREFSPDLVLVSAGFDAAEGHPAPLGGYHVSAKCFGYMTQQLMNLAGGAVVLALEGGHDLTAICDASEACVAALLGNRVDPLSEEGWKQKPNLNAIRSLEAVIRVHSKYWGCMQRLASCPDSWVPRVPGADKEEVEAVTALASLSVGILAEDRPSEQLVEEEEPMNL
The assay is described as follows: Inhibition of HDAC7 in wild-type CFTR expressing human primary lung cells assessed as induction of short circuit currents at 1 uM for 4, 6, and 8 days relative to control. Format: cell-based.

The target of assay [4] is T1, Histone deacetylase 7 (Homo sapiens). The assay is described as follows: Inhibition of HDAC7 in wild-type CFTR expressing human primary lung cells assessed as forskolin-stimulated Fdelta508 CFTR channel activity at 10 uM after 24 hrs relative to control. The following applies: in the assay text read “Fdelta508 CFTR homozygous” for “wild-type CFTR expressing”. It counts as cell-based. A digest of the protocol: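 Primary ΔF/ΔF human bronchial epithelial cells on permeable supports receive acute treatment, 10 μM for 24 h. The result is expressed relative to control.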

For assay [5] the target is unchanged. The assay is described as follows: Inhibition of HDAC7 in human homozygous Fdelta508 primary bronchial epithelial cells assessed as induction of short circuit currents at 1 uM for 4, 6, and 8 days relative to control. The following applies: Epithelial cell. Format: cell-based. A digest of the protocol:
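Primary bronchial epithelial cells homozygous for ΔF508 from patients are grown on permeable supports. They are exposed to 1 μM for 4, 6 and 8 days against DMSO controls. ΔIsc is measured in Ussing chambers in μA/cm2, and is also compared with wild-type level.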

Assay [6] shares this target. The assay is described as follows: Inhibition of HDAC7 expressed in hamster BHK cell line assessed as increase in plasma membrane Fdelta508 CFTR protein at 1 uM by immunofluorescence method. Format: cell-based. An outline of the steps:
(§1)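 Surface ΔF508extope is labelled with HA.11 antibody under non-permeabilizing conditions.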

The target is the same in assay [7]. The assay is described as follows: Inhibition of HDAC7 in human CFBE41o- cell line assessed as correction of mutant Fdelta508 CFTR trafficking to cell surface as glycoform at 1 uM by Immunoblot analysis. A digest of the protocol: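 CFBE41o- ΔF508 cells in α-MEM/10% FBS/2mM L-glutamine/puromycin are dosed at 1 μM every 24 h, chronically for up to 8 days, against DMSO. Lysates are made in Tris-HCl/NaCl/1% Triton X-100. 15μg protein is run on 8% SDS-PAGE and probed with M3A7 by chemiluminescence. Band B (ER) and band C (post-Golgi) are quantified, and the C/B ratio is calculated.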

Assay [8] has the same target. The assay is described as follows: Inhibition of HDAC7 in Fdelta508 CFTR-expressing human CFBE41o- monolayers assessed as increase in short circuit currents at 10 uM. An outline of the steps: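 CFBE41o- cells stably expressing ΔF508 CFTR are cultured on permeable supports and mounted for short-circuit current (Isc) measurement.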
For a further assay, the system named is BHK. The assay is described as follows: Inhibition of HDAC expressed in hamster BHK cell line assessed as increase in plasma membrane Fdelta508 CFTR protein at 5 uM by immunofluorescence method. It counts as cell-based. A digest of the protocol: as §1

Cystic fibrosis transmembrane conductance regulator (Homo sapiens), sequence (P13569 whole entry, looked up): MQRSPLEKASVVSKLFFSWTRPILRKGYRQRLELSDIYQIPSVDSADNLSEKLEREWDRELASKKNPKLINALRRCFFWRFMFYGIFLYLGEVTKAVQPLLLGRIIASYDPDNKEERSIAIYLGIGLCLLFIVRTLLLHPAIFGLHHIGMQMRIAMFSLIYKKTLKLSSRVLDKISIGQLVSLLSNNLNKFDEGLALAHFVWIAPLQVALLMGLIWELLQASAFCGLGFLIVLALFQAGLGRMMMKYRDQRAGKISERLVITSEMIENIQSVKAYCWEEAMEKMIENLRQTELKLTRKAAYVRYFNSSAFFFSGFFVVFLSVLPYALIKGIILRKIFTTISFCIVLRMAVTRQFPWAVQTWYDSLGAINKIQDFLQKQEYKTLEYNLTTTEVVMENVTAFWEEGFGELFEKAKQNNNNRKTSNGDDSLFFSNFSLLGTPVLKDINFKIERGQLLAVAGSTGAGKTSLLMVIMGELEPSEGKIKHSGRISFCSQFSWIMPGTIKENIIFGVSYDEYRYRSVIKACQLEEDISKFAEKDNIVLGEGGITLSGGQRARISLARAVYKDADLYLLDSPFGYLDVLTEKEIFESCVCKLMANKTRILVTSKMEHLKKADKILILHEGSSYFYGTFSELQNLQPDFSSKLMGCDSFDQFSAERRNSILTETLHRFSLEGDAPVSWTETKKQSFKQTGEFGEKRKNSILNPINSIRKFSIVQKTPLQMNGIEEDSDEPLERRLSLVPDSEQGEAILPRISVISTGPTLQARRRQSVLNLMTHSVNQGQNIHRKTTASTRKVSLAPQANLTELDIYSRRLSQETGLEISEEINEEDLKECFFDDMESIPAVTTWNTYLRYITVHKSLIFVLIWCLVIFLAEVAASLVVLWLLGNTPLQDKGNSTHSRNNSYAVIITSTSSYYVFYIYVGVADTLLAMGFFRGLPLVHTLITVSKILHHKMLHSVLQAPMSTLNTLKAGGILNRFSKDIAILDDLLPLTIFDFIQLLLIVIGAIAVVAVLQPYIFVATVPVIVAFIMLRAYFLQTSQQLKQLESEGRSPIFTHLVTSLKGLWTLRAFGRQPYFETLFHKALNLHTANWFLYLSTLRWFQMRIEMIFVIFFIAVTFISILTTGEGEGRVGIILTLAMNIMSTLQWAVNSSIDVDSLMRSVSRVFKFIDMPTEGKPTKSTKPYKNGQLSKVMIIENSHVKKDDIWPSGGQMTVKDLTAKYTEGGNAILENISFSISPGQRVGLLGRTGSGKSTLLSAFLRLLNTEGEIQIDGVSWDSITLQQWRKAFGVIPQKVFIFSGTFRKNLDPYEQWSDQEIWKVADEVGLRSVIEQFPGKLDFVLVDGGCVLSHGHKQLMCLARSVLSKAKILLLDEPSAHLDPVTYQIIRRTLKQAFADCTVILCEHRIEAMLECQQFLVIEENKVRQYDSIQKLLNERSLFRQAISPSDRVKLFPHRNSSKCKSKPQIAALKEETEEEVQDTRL

As to `CC(/C=C/C(=O)NO)=C\[C@@H](C)C(=O)c1ccc(N(C)C)cc1` [TRICHOSTATIN], the inhibition entry in [1] is “Active”. The compound further returned an IC50 in assay [2] of 100 nM.

Consider `O=C(CCCCCCC(=O)Nc1ccccc1)NO`, for which, in assay [1], the inhibition result was “Active”.

Consider `C=C[C@@]1(C)CC(=O)[C@]2(O)[C@@]3(C)[C@@H](O)CCC(C)(C)[C@@H]3[C@H](O)[C@H](OC(C)=O)[C@@]2(C)O1`, for which the figures for the Activity in assay [3], in assay [4] and in assay [5] were 23.1 uA.cm'-2, 3.7 uA.cm'-2 and 6.5 uA.cm'-2, respectively.

With `O=c1c(-c2ccc(O)cc2)coc2cc(O)cc(O)c12`, in assay [4], the Activity is 3.7 uA.cm'-2.

On to `O=C(CCCCCN1C(=O)c2cccc3cccc(c23)C1=O)NO`, for which the inhibition entry in assay [6], in assay [7], in assay [1] and in assay [8] was “Active” in each case. In assay [2], this compound yielded an IC50 of 1000 nM.

Turning to `Nc1ccccc1NC(=O)c1ccc(CNC(=O)OCc2cccnc2)cc1` [ENTINOSTAT], the inhibition result (in assay [1]; with BHK) was “Active” each time. The compound also displayed an IC50 in assay [2] of 5000 nM.

For the origin of these results see ChEMBL document CHEMBL1255383, “Reduced histone deacetylase 7 activity restores function to misfolded CFTR in cystic fibrosis” (Nat Chem Biol, 2010).
